Experimental data from ChEMBL document CHEMBL3632558, “Synthesis, antimycobacterial and antibacterial activity of l-[(1R,2S)-2-fluorocyclopropyl]naphthyridone derivatives containing an oxime-functionalized pyrrolidine moiety” (2015).
Values after ≈ are worked out from the molar mass of the structure shown.

What was measured:
Format in all cases: functional
Klebsiella pneumoniae [1] = assay: Antibacterial activity against Klebsiella pneumoniae 14-1 after 18 to 24 hrs
In short: (§1)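 MIC by standard NCCLS reference procedure (M100-S11); lowest concentration of compound inhibiting visible bacterial growth after incubation at 35 °C for 18–24 h, read as complete inhibition of growth. Ciprofloxacin, levofloxacin and moxifloxacin run alongside as reference agents.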

Klebsiella pneumoniae [2] = assay: Antibacterial activity against Klebsiella pneumoniae 14-2 after 18 to 24 hrs; in short: as §1
Staphylococcus aureus [3] = assay: Antibacterial activity against methicillin-resistant Staphylococcus aureus 14-4 after 18 to 24 hrs
Staphylococcus aureus [4] = assay: Antibacterial activity against methicillin-sensitive Staphylococcus aureus 14-1 after 18 to 24 hrs; in short: as §1
Staphylococcus aureus [5] = assay: Antibacterial activity against methicillin-resistant Staphylococcus aureus 14-5 after 18 to 24 hrs
[6] = tested on: Mycobacterium tuberculosis; assay: Antimycobacterial activity against Mycobacterium tuberculosis H37Rv ATCC 27294 by alamar blue assay
In short: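 Microplate Alamar Blue Assay; MIC is the lowest concentration giving ≥90% reduction in fluorescence relative to the mean of replicate bacterium-only controls. MDR strain 6133 is resistant to isoniazid and rifampicin.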

Enterococcus faecalis [7] = assay: Antibacterial activity against Enterococcus faecalis 14-1 after 18 to 24 hrs; in short: as §1
Escherichia coli [8] = assay: Antibacterial activity against Escherichia coli ATCC 25922 after 18 to 24 hrs; in short: as §1
[9] = tested on: Staphylococcus epidermidis; assay: Antibacterial activity against methicillin-resistant Staphylococcus epidermidis 14-21 after 18 to 24 hrs
Pseudomonas aeruginosa [10] = assay: Antibacterial activity against Pseudomonas aeruginosa ATCC 27853 after 18 to 24 hrs; in short: as §1
[11] = tested on: Staphylococcus epidermidis; assay: Antibacterial activity against methicillin-resistant Staphylococcus epidermidis 14-22 after 18 to 24 hrs
Escherichia coli [12] = assay: Antibacterial activity against Escherichia coli 14-1 after 18 to 24 hrs; in short: as §1
[13] = tested on: Staphylococcus epidermidis; assay: Antibacterial activity against methicillin-resistant Staphylococcus epidermidis 14-37 after 18 to 24 hrs
Staphylococcus aureus [14] = assay: Antibacterial activity against Staphylococcus aureus CMCC 26003 after 18 to 24 hrs; in short: as §1
Klebsiella pneumoniae [15] = assay: Antibacterial activity against ESBL-positive Klebsiella pneumoniae 14-17 after 18 to 24 hrs; in short: as §1
Enterococcus faecium [16] = assay: Antibacterial activity against Enterococcus faecium 14-2 after 18 to 24 hrs; in short: as §1
Pseudomonas aeruginosa [17] = assay: Antibacterial activity against Pseudomonas aeruginosa 14-14 after 18 to 24 hrs; in short: as §1
Klebsiella pneumoniae [18] = assay: Antibacterial activity against ESBL-positive Klebsiella pneumoniae 14-19 after 18 to 24 hrs; in short: as §1
Enterococcus faecium [19] = assay: Antibacterial activity against Enterococcus faecium 14-5 after 18 to 24 hrs; in short: as §1
Staphylococcus aureus [20] = assay: Antibacterial activity against methicillin-sensitive Staphylococcus aureus 14-2 after 18 to 24 hrs; in short: as §1
Streptococcus pneumoniae = assay: Antibacterial activity against Streptococcus pneumoniae ATCC 19615 after 18 to 24 hrs; in short: as §1
Escherichia coli [21] = assay: Antibacterial activity against ESBL-positive Escherichia coli 14-1 after 18 to 24 hrs; in short: as §1
Enterococcus faecalis [22] = assay: Antibacterial activity against Enterococcus faecalis 14-2 after 18 to 24 hrs; in short: as §1
Klebsiella pneumoniae [23] = assay: Antibacterial activity against ESBL-positive Klebsiella pneumoniae 14-18 after 18 to 24 hrs; in short: as §1
Staphylococcus aureus [24] = assay: Antibacterial activity against methicillin-sensitive Staphylococcus aureus 14-3 after 18 to 24 hrs; in short: as §1
Enterococcus faecium [25] = assay: Antibacterial activity against Enterococcus faecium 14-1 after 18 to 24 hrs; in short: as §1
[26] = tested on: Staphylococcus epidermidis; assay: Antibacterial activity against methicillin-resistant Staphylococcus epidermidis 14-39 after 18 to 24 hrs
Klebsiella pneumoniae [27] = assay: Antibacterial activity against Klebsiella pneumoniae 14-3 after 18 to 24 hrs; in short: as §1
Staphylococcus aureus [28] = assay: Antibacterial activity against methicillin-sensitive Staphylococcus aureus 14-4 after 18 to 24 hrs; in short: as §1
Escherichia coli [29] = assay: Antibacterial activity against ESBL-positive Escherichia coli 14-2 after 18 to 24 hrs; in short: as §1
Enterococcus faecium [30] = assay: Antibacterial activity against Enterococcus faecium 14-6 after 18 to 24 hrs; in short: as §1
Klebsiella pneumoniae [31] = assay: Antibacterial activity against Klebsiella pneumoniae 14-4 after 18 to 24 hrs; in short: as §1
Pseudomonas aeruginosa [32] = assay: Antibacterial activity against Pseudomonas aeruginosa 14-19 after 18 to 24 hrs; in short: as §1
Pseudomonas aeruginosa [33] = assay: Antibacterial activity against Pseudomonas aeruginosa 14-16 after 18 to 24 hrs; in short: as §1
[34] = tested on: Staphylococcus epidermidis; assay: Antibacterial activity against methicillin-sensitive Staphylococcus epidermidis 14-2 after 18 to 24 hrs; in short: as §1
Escherichia coli [35] = assay: Antibacterial activity against Escherichia coli 14-2 after 18 to 24 hrs; in short: as §1
Pseudomonas aeruginosa [36] = assay: Antibacterial activity against Pseudomonas aeruginosa 14-9 after 18 to 24 hrs; in short: as §1
Pseudomonas aeruginosa [37] = assay: Antibacterial activity against Pseudomonas aeruginosa 14-15 after 18 to 24 hrs; in short: as §1

Row | SMILES | MIC (Klebsiella pneumoniae [1]) | MIC (Klebsiella pneumoniae [2]) | MIC (Staphylococcus aureus [3]) | MIC90 [6] | MIC (Enterococcus faecalis [7]) | MIC (Escherichia coli [8]) | MIC [9] | MIC [11] | MIC [13] | MIC (Klebsiella pneumoniae [15]) | MIC (Klebsiella pneumoniae [18]) | MIC (Enterococcus faecium [19]) | MIC (Staphylococcus aureus [20]) | MIC (Streptococcus pneumoniae) | MIC (Enterococcus faecalis [22]) | MIC (Klebsiella pneumoniae [23]) | MIC (Enterococcus faecium [25]) | MIC [26] | MIC (Klebsiella pneumoniae [27]) | MIC (Staphylococcus aureus [28]) | further results
1 | NCC1CN(c2nc3c(cc2F)c(=O)c(C(=O)O)cn3[C@@H]2C[C@@H]2F)C/C1=N\OCc1ccc(F)cc1 (some centres undefined) | 64 µg/mL (≈ 128 µM) | > 128 µg/mL | 32 µg/mL (≈ 63.8 µM) | < 0.25 µg/mL | 64 µg/mL (≈ 128 µM) | < 0.008 µg/mL | 8 µg/mL (≈ 16 µM) | 8 µg/mL (≈ 16 µM) | 8 µg/mL (≈ 16 µM) | 8 µg/mL (≈ 16 µM) | 64 µg/mL (≈ 128 µM) | 8 µg/mL (≈ 16 µM) | < 0.008 µg/mL | 0.03 µg/mL (≈ 0.0598 µM) | < 0.008 µg/mL | 16 µg/mL (≈ 31.9 µM) | 1 µg/mL (≈ 1.99 µM) | 16 µg/mL (≈ 31.9 µM) | 64 µg/mL (≈ 128 µM) | < 0.008 µg/mL | MIC (Staphylococcus aureus [4]): 4 µg/mL (≈ 7.98 µM); MIC (Staphylococcus aureus [5]): 16 µg/mL (≈ 31.9 µM); MIC (Pseudomonas aeruginosa [10]): 4 µg/mL (≈ 7.98 µM); MIC (Escherichia coli [12]): 64 µg/mL (≈ 128 µM); MIC (Staphylococcus aureus [14]): < 0.008 µg/mL; MIC (Enterococcus faecium [16]): 2 µg/mL (≈ 3.99 µM); MIC (Pseudomonas aeruginosa [17]): 16 µg/mL (≈ 31.9 µM); MIC (Escherichia coli [21]): 8 µg/mL (≈ 16 µM); MIC (Staphylococcus aureus [24]): < 0.008 µg/mL; MIC (Escherichia coli [29]): 64 µg/mL (≈ 128 µM); MIC (Enterococcus faecium [30]): 8 µg/mL (≈ 16 µM); MIC (Klebsiella pneumoniae [31]): 128 µg/mL (≈ 255 µM); MIC (Pseudomonas aeruginosa [32]): 16 µg/mL (≈ 31.9 µM); MIC (Pseudomonas aeruginosa [33]): 16 µg/mL (≈ 31.9 µM); MIC [34]: 64 µg/mL (≈ 128 µM); MIC (Escherichia coli [35]): 64 µg/mL (≈ 128 µM); MIC (Pseudomonas aeruginosa [36]): 8 µg/mL (≈ 16 µM); MIC (Pseudomonas aeruginosa [37]): 16 µg/mL (≈ 31.9 µM)
2 | NCC1CN(c2nc3c(cc2F)c(=O)c(C(=O)O)cn3[C@@H]2C[C@@H]2F)C/C1=N\OCc1ccc(Cl)cc1 (some centres undefined) | 128 µg/mL (≈ 247 µM) | 128 µg/mL (≈ 247 µM) | 16 µg/mL (≈ 30.9 µM) | 0.342 µg/mL (≈ 0.66 µM) | 32 µg/mL (≈ 61.8 µM) | 0.125 µg/mL (≈ 0.241 µM) | 4 µg/mL (≈ 7.72 µM) | 4 µg/mL (≈ 7.72 µM) | 8 µg/mL (≈ 15.4 µM) | 8 µg/mL (≈ 15.4 µM) | 64 µg/mL (≈ 124 µM) | 4 µg/mL (≈ 7.72 µM) | < 0.008 µg/mL | 0.015 µg/mL (≈ 0.029 µM) | 0.125 µg/mL (≈ 0.241 µM) | 8 µg/mL (≈ 15.4 µM) | 2 µg/mL (≈ 3.86 µM) | 8 µg/mL (≈ 15.4 µM) | 64 µg/mL (≈ 124 µM) | 0.03 µg/mL (≈ 0.0579 µM) | MIC (Staphylococcus aureus [4]): 2 µg/mL (≈ 3.86 µM); MIC (Staphylococcus aureus [5]): 32 µg/mL (≈ 61.8 µM); MIC (Pseudomonas aeruginosa [10]): 4 µg/mL (≈ 7.72 µM); MIC (Escherichia coli [12]): 32 µg/mL (≈ 61.8 µM); MIC (Staphylococcus aureus [14]): < 0.008 µg/mL; MIC (Enterococcus faecium [16]): 2 µg/mL (≈ 3.86 µM); MIC (Pseudomonas aeruginosa [17]): 8 µg/mL (≈ 15.4 µM); MIC (Escherichia coli [21]): 4 µg/mL (≈ 7.72 µM); MIC (Staphylococcus aureus [24]): 0.015 µg/mL (≈ 0.029 µM); MIC (Escherichia coli [29]): 32 µg/mL (≈ 61.8 µM); MIC (Enterococcus faecium [30]): 8 µg/mL (≈ 15.4 µM); MIC (Klebsiella pneumoniae [31]): 128 µg/mL (≈ 247 µM); MIC (Pseudomonas aeruginosa [32]): 8 µg/mL (≈ 15.4 µM); MIC (Pseudomonas aeruginosa [33]): 8 µg/mL (≈ 15.4 µM); MIC [34]: 16 µg/mL (≈ 30.9 µM); MIC (Escherichia coli [35]): 32 µg/mL (≈ 61.8 µM); MIC (Pseudomonas aeruginosa [36]): 4 µg/mL (≈ 7.72 µM); MIC (Pseudomonas aeruginosa [37]): 8 µg/mL (≈ 15.4 µM)
3 | NCC1CN(c2nc3c(cc2F)c(=O)c(C(=O)O)cn3[C@@H]2C[C@@H]2F)C/C1=N\OCc1ccccc1 (some centres undefined) |  |  |  | 0.5 µg/mL (≈ 1.03 µM) |  |  |  |  |  |  |  |  |  |  |  |  |  |  |  |  | 
4 | O=C(O)c1cn(C2CC2)c2cc(N3CCNCC3)c(F)cc2c1=O [CIPROFLOXACIN] | 32 µg/mL (≈ 96.6 µM) | 16 µg/mL (≈ 48.3 µM) | > 128 µg/mL |  | 128 µg/mL (≈ 386 µM) | < 0.008 µg/mL | 64 µg/mL (≈ 193 µM) | 128 µg/mL (≈ 386 µM) | 128 µg/mL (≈ 386 µM) | 4 µg/mL (≈ 12.1 µM) | 64 µg/mL (≈ 193 µM) | 128 µg/mL (≈ 386 µM) | 0.25 µg/mL (≈ 0.754 µM) | 2 µg/mL (≈ 6.04 µM) | 1 µg/mL (≈ 3.02 µM) | 0.25 µg/mL (≈ 0.754 µM) | 64 µg/mL (≈ 193 µM) | 128 µg/mL (≈ 386 µM) | 128 µg/mL (≈ 386 µM) | 0.5 µg/mL (≈ 1.51 µM) | MIC (Enterococcus faecium [30]): > 128 µg/mL; MIC (Klebsiella pneumoniae [31]): 32 µg/mL (≈ 96.6 µM); MIC [34]: > 128 µg/mL
